# Test results taken from ChEMBL document CHEMBL4689842, “EUbOPEN Chemogenomics Library wave 1” (2021).
# Values joined by “and” are separate entries in the source; they are usually repeats but may differ in a detail not shown here. Equal entries are not always repeated.
# Assays:
# Type in all cases: toxicity, cell-based
# [1] = tested on: Fibroblast; assay: Incucyte cell viability with human fibroblast; conditions: 10 µM, compound concentration 10 uM; note: filed as whole numbers so only -1 and 0 and 1 occur
# [2] = tested on: Fibroblast; assay: Multiplex assay against human fibroblast
# Outline: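 Compound was added to live cells that had been stained at seeding with Hoechst33342, BioTracker Green Microtubule Cytoskeleton Dye, MitoTracker Red and Annexin V Alexa Fluor 680, and imaging followed on a CQ1 microscope at 37°C and 5% CO2. CellPathfinder machine-learning gating divided cells into Hoechst high-intensity objects or normal cells, normal cells into healthy, pyknosed or fragmented nuclei, and pyknosed cells into mitotic or apoptotic. Tubulin, mitochondrial-mass and membrane-permeability phenotypes are per cents of healthy-nucleus cells.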
# [3] = tested on: U2OS; assay: Incucyte cell viability with U2OS; conditions: human, 10 µM, compound concentration 10 uM; note: filed as whole numbers so only -1 and 0 and 1 occur
# [4] = 0 h, replicate number 1, timepoint 0 hours
# [5] = 6 h, replicate number 1, timepoint 6 hours
# [6] = 12 h, replicate number 1, timepoint 12 hours
# [7] = 18 h, replicate number 1, timepoint 18 hours
# [8] = 24 h, replicate number 1, timepoint 24 hours
# [9] = 12 h, 1 µM, compound concentration 1 uM, replicate 1
# [10] = 12 h, 1 µM, compound concentration 1 uM, replicate 2
# [11] = 12 h, 10 µM, compound concentration 10 uM, replicate 1
# [12] = 12 h, 10 µM, compound concentration 10 uM, replicate 2
# [13] = 24 h, 1 µM, compound concentration 1 uM, replicate 1
# [14] = 24 h, 1 µM, compound concentration 1 uM, replicate 2
# [15] = 24 h, 10 µM, compound concentration 10 uM, replicate 1
# [16] = 24 h, 10 µM, compound concentration 10 uM, replicate 2
# [17] = 48 h, 10 µM, compound concentration 10 uM, replicate 1
# [18] = 48 h, 10 µM, compound concentration 10 uM, replicate 2
smiles,measurement,setting,value
CC(C)Oc1ccc(C(=O)N[C@H](CNC(=O)CN(C)C)Cc2ccc(-c3cn4cccc([C@H](C)O)c4n3)cc2)cc1Cl [GSK-923295A],Growth Rate,[1]; [4],0
same,Growth Rate,"[1]; 0 h, replicate number 2, timepoint 0 hours",1
same,Growth Rate,[1]; [5],0
same,Growth Rate,[1]; [6],0
same,Growth Rate,[1]; [7],0
same,Growth Rate,[1]; [8],0
same,Population Apoptotic (%),[2]; [9],71%
same,Population Fragmented Nuclei (%),[2]; [9],32%
same,Population Healthy Nuclei (%),[2]; [9],48%
same,Population Hoechst High Intensity Objects (%),[2]; [9],12%
same,Population Membrane Permeable-Phenotype (%),[2]; [9],9%
same,Population Mitochondria Different-Phenotype (%),[2]; [9],5%
same,Population Mitotic Cells (%),[2]; [9],28%
same,Population Normal (%),[2]; [9],87%
same,Population Pyknosed Nuclei (%),[2]; [9],18%
same,Population Tubulin-Different-Phenotype (%),[2]; [9],20%
same,Total Cell Count,[2]; [9],256
same,Population Apoptotic (%),[2]; [10],100%
same,Population Fragmented Nuclei (%),[2]; [10],49%
same,Population Healthy Nuclei (%),[2]; [10],43%
same,Population Hoechst High Intensity Objects (%),[2]; [10],31%
same,Population Mitochondria Different-Phenotype (%),[2]; [10],31%
same,Population Mitotic Cells (%),[2]; [10],0%
same,Population Normal (%),[2]; [10],68%
same,Population Pyknosed Nuclei (%),[2]; [10],7%
same,Population Tubulin-Different-Phenotype (%),[2]; [10],40%
same,Total Cell Count,[2]; [10],74
same,Population Apoptotic (%),[2]; [11],53% and 65%
same,Population Fragmented Nuclei (%),[2]; [11],34% and 27%
same,Population Healthy Nuclei (%),[2]; [11],34% and 50%
same,Population Hoechst High Intensity Objects (%),[2]; [11],30% and 28%
same,Population Mitochondria Different-Phenotype (%),[2]; [11],11% and 7%
same,Population Mitotic Cells (%),[2]; [11],46% and 34%
same,Population Normal (%),[2]; [11],69% and 71%
same,Population Pyknosed Nuclei (%),[2]; [11],30% and 21%
same,Population Tubulin-Different-Phenotype (%),[2]; [11],82% and 59%
same,Population Apoptotic (%),[2]; [12],75% and 30%
same,Population Healthy Nuclei (%),[2]; [12],28% and 73%
same,Population Membrane Permeable-Phenotype (%),[2]; [12],42% and 30%
same,Population Mitotic Cells (%),[2]; [12],25% and 69%
same,Population Normal (%),[2]; [12],65% and 97%
same,Population Pyknosed Nuclei (%),[2]; [12],16% and 17%
same,Population Tubulin-Different-Phenotype (%),[2]; [12],92% and 100%
same,Total Cell Count,[2]; [12],75 and 76
same,Population Apoptotic (%),[2]; [13],65%
same,Population Fragmented Nuclei (%),[2]; [13],27%
same,Population Healthy Nuclei (%),[2]; [13],58%
same,Population Hoechst High Intensity Objects (%),[2]; [13],18%
same,Population Membrane Permeable-Phenotype (%),[2]; [13],6%
same,Population Mitochondria Different-Phenotype (%),[2]; [13],7%
same,Population Mitotic Cells (%),[2]; [13],34%
same,Population Normal (%),[2]; [13],81%
same,Population Pyknosed Nuclei (%),[2]; [13],14%
same,Population Tubulin-Different-Phenotype (%),[2]; [13],10%
same,Total Cell Count,[2]; [13],266
same,Population Apoptotic (%),[2]; [14],100%
same,Population Fragmented Nuclei (%),[2]; [14],58%
same,Population Healthy Nuclei (%),[2]; [14],34%
same,Population Hoechst High Intensity Objects (%),[2]; [14],26%
same,Population Membrane Permeable-Phenotype (%),[2]; [14],10%
same,Population Mitochondria Different-Phenotype (%),[2]; [14],15%
same,Population Mitotic Cells (%),[2]; [14],0%
same,Population Normal (%),[2]; [14],73%
same,Population Pyknosed Nuclei (%),[2]; [14],6%
same,Population Tubulin-Different-Phenotype (%),[2]; [14],25%
same,Total Cell Count,[2]; [14],79
same,Population Apoptotic (%),[2]; [15],64% and 60%
same,Population Fragmented Nuclei (%),[2]; [15],34% and 27%
same,Population Healthy Nuclei (%),[2]; [15],44% and 54%
same,Population Hoechst High Intensity Objects (%),[2]; [15],34% and 39%
same,Population Membrane Permeable-Phenotype (%),[2]; [15],26% and 10%
same,Population Mitochondria Different-Phenotype (%),[2]; [15],26% and 11%
same,Population Mitotic Cells (%),[2]; [15],35% and 39%
same,Population Normal (%),[2]; [15],65% and 60%
same,Population Pyknosed Nuclei (%),[2]; [15],20% and 17%
same,Population Tubulin-Different-Phenotype (%),[2]; [15],76% and 61%
same,Population Apoptotic (%),[2]; [16],75% and 35%
same,Population Healthy Nuclei (%),[2]; [16],35% and 64%
same,Population Mitochondria Different-Phenotype (%),[2]; [16],96%
same,Population Mitotic Cells (%),[2]; [16],25% and 65%
same,Population Normal (%),[2]; [16],50% and 97%
same,Population Pyknosed Nuclei (%),[2]; [16],9% and 24%
same,Population Tubulin-Different-Phenotype (%),[2]; [16],73% and 100%
same,Total Cell Count,[2]; [16],83 and 72
same,Population Apoptotic (%),[2]; [17],71%
same,Population Fragmented Nuclei (%),[2]; [17],35%
same,Population Healthy Nuclei (%),[2]; [17],50%
same,Population Hoechst High Intensity Objects (%),[2]; [17],46%
same,Population Membrane Permeable-Phenotype (%),[2]; [17],11%
same,Population Mitochondria Different-Phenotype (%),[2]; [17],7%
same,Population Mitotic Cells (%),[2]; [17],28%
same,Population Normal (%),[2]; [17],53%
same,Population Pyknosed Nuclei (%),[2]; [17],13%
same,Population Tubulin-Different-Phenotype (%),[2]; [17],65%
same,Total Cell Count,[2]; [17],96
same,Population Apoptotic (%),[2]; [18],57%
same,Population Fragmented Nuclei (%),[2]; [18],32%
same,Population Healthy Nuclei (%),[2]; [18],55%
same,Population Hoechst High Intensity Objects (%),[2]; [18],35%
same,Population Membrane Permeable-Phenotype (%),[2]; [18],9%
same,Population Mitochondria Different-Phenotype (%),[2]; [18],6%
same,Population Mitotic Cells (%),[2]; [18],42%
same,Population Normal (%),[2]; [18],64%
same,Population Pyknosed Nuclei (%),[2]; [18],11%
same,Population Tubulin-Different-Phenotype (%),[2]; [18],71%
same,Total Cell Count,[2]; [18],281
same,Growth Rate,[3]; [4],0
same,Growth Rate,[3]; [5],0
same,Growth Rate,[3]; [6],0
same,Growth Rate,[3]; [7],0
same,Growth Rate,[3]; [8],0
